This is an account of results in ChEMBL document CHEMBL1152831, “Synthesis and pharmacological screening of derivatives of isoxazolo[4,5-d]pyrimidine” (2008).

Common to all, as to assay type: functional
One experiment relates to CCRF-CEM. Description: Antitumor activity against human CCRF-CEM cells.
The next experiment deals with K562. Description: Antitumor activity against human K562 cells.
A further experiment relates to MOLT-4. Description: Antitumor activity against human MOLT4 cells.
Another experiment deals with HOP-92. Put plainly: Antitumor activity against human HOP92 cells.
Another experiment has as its system NCI-H522. Description: Antitumor activity against human NCI-H522 cells.
The next experiment relates to HCC 2998. Description: Antitumor activity against human HCC2998 cells.
In the next experiment the test system is HCT-15. Description: Antitumor activity against human HCT15 cells.
The next experiment deals with SF-539. Description: Antitumor activity against human SF539 cells.
The subject of another experiment is U-251. Description: Antitumor activity against human U251 cells.
The next experiment deals with LOX IMVI. Put plainly: Antitumor activity against human LOXIMVI cells.
A further experiment has as its system SK-MEL-2. Description: Antitumor activity against human SK-MEL-2 cells.
In another experiment the test system is CAKI-1. Put plainly: Antitumor activity against human Caki1 cells.
Experiment [1] deals with Mus musculus. Description: Effect on humoral immune response in sheep red blood cells-immunized CBA mouse spleen assessed as number of antibody forming unit per 10^6 viable cells at 10 ug, ip by local hemolysis assay. In outline:
(§1)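 Male and female CBA mice, 12 weeks old, immunized i.p. with 0.2 mL of 5% SRBC in 0.9% NaCl. Compounds (DMSO stock diluted in saline) were given i.p. 2 h later; controls received saline or diluted DMSO. Spleens were taken on day 4 and antibody-forming cells counted by local hemolysis assay per 10⁶ viable splenocytes. Mean of 5 mice per group ±SE, t-test.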

The subject of experiment [2] is Mus musculus. Description: Effect on humoral immune response in sheep red blood cells-immunized CBA mouse spleen assessed as number of antibody forming unit per 10^6 viable cells at 100 ug, ip by local hemolysis assay. In outline:
as §1

Experiment [3] concerns Mus musculus. Put plainly: Effect on delayed type hypersensitivity in sheep red blood cells-immunized CBA mouse assessed as foot-pad edema at 10 ug, ip. In outline: (§2)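 Male and female CBA mice, 12 weeks old, sensitized i.v. with 10⁵ SRBCs in 0.2 mL. Compounds were dissolved in DMSO, then diluted in 0.9% NaCl, and given i.p. 2 h later. Controls received saline or diluted DMSO. On day 4, 10⁸ SRBCs in 0.05 mL were injected into the hind footpads. Footpad edema was measured by callipers 24 h later, minus the naive-mouse background. Mean ±SE, t-test.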

The subject of experiment [4] is Mus musculus. Put plainly: Effect on delayed type hypersensitivity in sheep red blood cells-immunized CBA mouse assessed as foot-pad edema at 100 ug, ip. The procedure, abridged:
as §2

For experiment [5], the system named is Splenocyte. Description: Effect on cancavalin-A-induced proliferation in mouse splenocytes at 1 ug/ml assessed as proliferation rate by MTT assay. The procedure, abridged:
(§3)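 Splenocytes from CBA mice were pressed through a screen into Hank's medium. Erythrocytes were lysed with 0.83% NH4Cl, cells washed twice and passed through cotton wool to remove dead cells. They were resuspended in RPMI 1640 with 10% FCS, L-glutamine, pyruvate and antibiotics. 2×10⁵ cells per well, Con A at 2.5 final, compounds across 0.1–10. After 3 days, MTT read as OD 550/630 nm. Mean of quadruplicate wells ±SE, Student's t-test.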
(In general: Tetrazolium dyes change colour on reduction, which living cells bring about.)

In experiment [6] the test system is Splenocyte. Description: Effect on cancavalin-A-induced proliferation in mouse splenocytes at 0.1 ug/ml assessed as proliferation rate by MTT assay. In outline:
as §3

Experiment [7] relates to Splenocyte. Put plainly: Effect on cancavalin-A-induced proliferation in mouse splenocytes at 10 ug/ml assessed as proliferation rate by MTT assay. In outline:
as §3

Where [8] appears, read: read-out: Log10GI50 (converted).
The mark [9] stands for this setting: read-out: Log10LC50 (converted).

Turning to `Nc1c(-c2nnco2)noc1C(=O)c1ccccc1`, the GI50 was 18.2 µM in the experiment on CCRF-CEM (setting [8]); 57.5 µM in the experiment with K562 (setting [8]); 56.2 µM in the experiment on MOLT-4 (setting [8]); 30.9 µM in the experiment with HOP-92 (setting [8]); 33.9 µM in the experiment on NCI-H522 (setting [8]); 26.9 µM in the experiment on HCC 2998 (setting [8]). For the same compound, the GI50 in the experiment with HCT-15 (setting [8]) is 29.5 µM; with SF-539 (setting [8]), 2.75 µM; in the experiment with U-251 (setting [8]), 16.2 µM; with LOX IMVI (setting [8]), 28.8 µM; in the experiment on SK-MEL-2 (setting [8]), 33.1 µM; in the experiment with CAKI-1 (setting [8]), 21.9 µM. The CC50 in the experiment on CCRF-CEM (setting [9]), in the experiment on K562 (setting [9]), with MOLT-4 (setting [9]), in the experiment with HOP-92 (setting [9]), with NCI-H522 (setting [9]) and with HCC 2998 (setting [9]) was greater than 100 µM throughout. The CC50 is greater than 100 µM in the experiment on HCT-15 (setting [9]); 64.6 µM in the experiment with SF-539 (setting [9]); greater than 100 µM in the experiment with U-251 (setting [9]); greater than 100 µM in the experiment on LOX IMVI (setting [9]); greater than 100 µM in the experiment with SK-MEL-2 (setting [9]); greater than 100 µM with CAKI-1 (setting [9]). Also, the TGI was greater than 100 µM in the experiment with CCRF-CEM (read-out: Log10TGI (converted)); greater than 100 µM in the experiment on K562 (read-out: Log10TGI (converted)); greater than 100 µM in the experiment with MOLT-4 (read-out: Log10TGI (converted)); 97.7 µM in the experiment with HOP-92 (read-out: Log10TGI (converted)); greater than 100 µM in the experiment on NCI-H522 (read-out: Log10TGI (converted)); 95.5 µM in the experiment with HCC 2998 (read-out: Log10TGI (converted)). Also, the TGI was greater than 100 µM with HCT-15 (read-out: Log10TGI (converted)); 22.4 µM in the experiment on SF-539 (read-out: Log10TGI (converted)); 69.2 µM in the experiment on U-251 (read-out: Log10TGI (converted)); greater than 100 µM in the experiment with LOX IMVI (read-out: Log10TGI (converted)); greater than 100 µM in the experiment with SK-MEL-2 (read-out: Log10TGI (converted)); greater than 100 µM in the experiment on CAKI-1 (read-out: Log10TGI (converted)).
For the compound `Cc1nc(-c2ccccc2)c2onc(-c3nnc(C(=O)NCc4cccnc4)o3)c2n1`, the Activity was found to be 1660 in the experiment with Mus musculus [1], 545 in the experiment on Mus musculus [2], 5.9 with Mus musculus [3] and 3.5 with Mus musculus [4]. Also, the figures for the OD in the experiment on Splenocyte [5], in the experiment with Splenocyte [6] and in the experiment on Splenocyte [7] were 0.479, 0.483 and 0.482, respectively.
Turning to `Nc1c(-c2nnc(C(=O)NCc3ccncc3)o2)noc1C(=O)c1ccccc1`, the Activity is recorded as 1361 with Mus musculus [1], 574 in the experiment on Mus musculus [2], 7.9 with Mus musculus [3] and 4.9 in the experiment on Mus musculus [4]. The OD came out at 0.401 in the experiment on Splenocyte [5], 0.442 with Splenocyte [6] and 0.371 in the experiment on Splenocyte [7].
On to `C/C=C/C[C@@H](C)[C@@H](O)[C@H]1C(=O)N[C@@H](CC)C(=O)N(C)CC(=O)N(C)[C@@H](CC(C)C)C(=O)N[C@@H](C(C)C)C(=O)N(C)[C@@H](CC(C)C)C(=O)N[C@@H](C)C(=O)N[C@H](C)C(=O)N(C)[C@@H](CC(C)C)C(=O)N(C)[C@@H](CC(C)C)C(=O)N(C)[C@@H](C(C)C)C(=O)N1C` [CYCLOSPORINE], for which the Activity in the experiment on Mus musculus [1] is recorded as 1617; with Mus musculus [2], 953; in the experiment on Mus musculus [3], 6.1. The OD in the experiment with Splenocyte [5] is 0.046; in the experiment on Splenocyte [6], 0.07; with Splenocyte [7], 0.001.
